# Assay results as given in ChEMBL document CHEMBL4014266, “Anti-Neurodegenerative Biflavonoid Glycosides from Impatiens balsamina” (J Nat Prod, 2017).
# Columns and labels:
# BV-2 = experiment: Antiinflammatory activity in mouse BV2 cells assessed as inhibition of LPS-induced nitrite production after 24 hrs by Griess assay; assay type: functional, cell-based; conditions: BV-2, 24 h
# Outline: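 BV-2 microglia seeded at 4 × 10^4 cells/well, exposed to graded doses of compounds with LPS stimulation. Nitrite quantified against a sodium nitrite standard curve; IC50 taken as the concentration giving 50% inhibition of NO production. L-NMMA as positive control. Mean ± SD of three independent experiments.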
# [1] = Cytotoxicity against mouse BV2 cells assessed as cell viability at 20 uM after 24 hrs by MTT assay relative to control; assay type: cell-based, BV-2; conditions: read-out: Activity
# Outline: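 BV-2 cells seeded at 4 × 10^4 cells/well, treated with 20 μM compound; viability read by MTT and expressed as percent. Mean ± SD of three independent experiments.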
# C6 = experiment: Neuroprotective activity in rat C6 cells assessed as NGF secretion at 20 uM after 24 hrs by ELISA relative to control; assay type: functional
# Outline: (§1)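 C6 cells seeded at 1 × 10^5 cells/well; after 1 d switched to serum-free DMEM with 20 μM compound for 24 h. NGF in conditioned medium measured by ELISA as percent of untreated control (100%); viability by MTT as percent. 6-shogaol as positive control.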
# [2] = Cytotoxicity against rat C6 cells assessed as cell viability at 20 uM after 24 hrs by MTT assay relative to control; assay type: cell-based; conditions: read-out: Activity; outline: as §1
# A549 = experiment: Cytotoxicity against human A549 cells after 48 hrs by SRB assay; assay type: functional, cell-based; conditions: A549, 48 h
# Outline: (§2)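 Quantitative staining of cellular protein with sulforhodamine B across human tumour lines A549, SK-OV-3, SK-MEL-2 and Bt549; IC50 derived. Etoposide served as positive control.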
# SK-OV-3 = experiment: Cytotoxicity against human SKOV3 cells after 48 hrs by SRB assay; assay type: functional, cell-based; conditions: SK-OV-3, 48 h; outline: as §2
# SK-MEL-2 = experiment: Cytotoxicity against human SK-MEL-2 cells after 48 hrs by SRB assay; assay type: functional, cell-based; conditions: SK-MEL-2, 48 h; outline: as §2
# BT-549 = experiment: Cytotoxicity against human BT549 cells after 48 hrs by SRB assay; assay type: functional, cell-based; conditions: BT-549, 48 h; outline: as §2
IC50 (BV-2) [µM],Compound,"viability at 24 h, 20 µM [1] [%]",Activity (C6) [%],"viability at 24 h, 20 µM [2] [%]",IC50 (A549) [µM],IC50 (SK-OV-3) [µM],IC50 (SK-MEL-2) [µM],IC50 (BT-549) [µM]
31,C[C@@H]1O[C@@H](OC[C@H]2O[C@@H](Oc3c(-c4ccc(O)cc4)oc4c([C@]56O[C@@]5(c5ccc(O)cc5)Oc5cc(O)cc(O)c5C6=O)c(O)cc(O)c4c3=O)[C@H](O)[C@@H](O)[C@@H]2O)[C@H](O)[C@H](O)[C@H]1O,100,74.27,109,> 10,> 10,> 10,> 10
39.2,C[C@@H]1O[C@@H](OC[C@H]2O[C@@H](Oc3c(-c4ccc(O)cc4)oc4c([C@@]56O[C@]5(c5ccc(O)cc5)Oc5cc(O)cc(O)c5C6=O)c(O)cc(O)c4c3=O)[C@H](O)[C@@H](O)[C@@H]2O)[C@H](O)[C@H](O)[C@H]1O,99.9,88.36,102,> 10,> 10,> 10,> 10
80.4,O=c1c(O[C@@H]2O[C@H](CO)[C@@H](O)[C@@H](O)[C@H]2O)c(-c2ccc(O)cc2)oc2cc(O)cc(O)c12,97.5,83.79,105,> 10,> 10,> 10,> 10
56.9,O=C1c2c(O)cc(O)cc2O[C@]2(c3ccc(O)cc3)O[C@]12c1c(O)cc(O)c2c(=O)c(O[C@@H]3O[C@H](CO)[C@@H](O)[C@H](O)[C@H]3O)c(-c3ccc(O)cc3)oc12,104,90.12,107,> 10,> 10,> 10,> 10
33.3,O=C1c2c(O)cc(O)cc2O[C@@]2(c3ccc(O)cc3)O[C@@]12c1c(O)cc(O)c2c(=O)c(O[C@@H]3O[C@H](CO)[C@@H](O)[C@H](O)[C@H]3O)c(-c3ccc(O)cc3)oc12,110,121.42,113,> 10,> 10,> 10,> 10
31.7,C[C@@H]1O[C@@H](O[C@H]2[C@H](Oc3c(-c4ccc(O)cc4)oc4cc(O)cc(O)c4c3=O)O[C@H](CO)[C@@H](O)[C@@H]2O)[C@H](O)[C@H](O)[C@H]1O,103,123.31,102,> 10,> 10,> 10,> 10
32.7,O=C1c2c(O)cc(O)cc2O[C@H](c2cc(O)c(O)c(O)c2)[C@H]1O [AMPELOPSIN],97,172.04,110,> 10,> 10,> 10,> 10
23.5,O=c1c(O[C@@H]2O[C@H](CO)[C@@H](O)[C@H](O)[C@H]2O)c(-c2ccc(O)cc2)oc2cc(O)cc(O)c12 [ASTRAGALIN],97.5,114.67,115,> 10,> 10,> 10,> 10
